This note sets out measurements from ChEMBL document CHEMBL1131093, “ATP-Citrate lyase as a target for hypolipidemic intervention. 2. Synthesis and evaluation of (3R,5S)-omega-substituted-3-carboxy-3, 5-dihydroxyalkanoic acids and their gamma-lactone prodrugs as inhibitors of the enzyme in vitro and in vivo” (J Med Chem, 1998).

The test system of experiment [1] is HepG2. As to the kind of experiment: (§1) Inhibition of fatty acid synthesis in HepG2 cells was measured at 10 uM concentration. The format is functional, Homo sapiens. Set-up: scale not given: the % may be the effect or the level left. The gist of the method: (§2)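 Compounds were applied to HepG2 cells as their γ-lactone prodrugs. De novo cholesterol synthesis, fatty acid synthesis and cellular ATP levels were each expressed as % of control. Significance was marked at p < 0.001.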

Experiment [2] has as its system HepG2. Described as §1. It counts as functional, Homo sapiens. The arrangement: scale not given: the % may be the effect or the level left. The gist of the method:
as §2
The source holds these as a separate data set.

Experiment [3] relates to HepG2. Nature of the experiment: Inhibition of ATP levels in HepG2 cells was measured at 30 uM concentration. The format is functional, Homo sapiens. Set-up: scale not given: the % may be the effect or the level left. The gist of the method: as §2
Experiment [4] has as its system HepG2. As to the kind of experiment: Inhibition of cholesterol synthesis in HepG2 cells was measured at 3 uM concentration. It counts as functional, Homo sapiens. Set-up: scale not given: the % may be the effect or the level left. The gist of the method:
as §2

Experiment [5] has as its system HepG2. As to the kind of experiment: Inhibition of fatty acid synthesis in HepG2 cells was measured at 3 uM concentration. It counts as functional, Homo sapiens. Set-up: scale not given: the % may be the effect or the level left. The gist of the method: as §2
The test system of experiment [6] is HepG2. Nature of the experiment: Inhibition of ATP levels in HepG2 cells was measured at 3 uM concentration. It counts as functional, Homo sapiens. The arrangement: scale not given: the % may be the effect or the level left. An outline of the steps: as §2
For experiment [7], the system named is HepG2. Nature of the experiment: Inhibition of ATP levels in HepG2 cells was measured at 10 uM concentration. The format is functional, Homo sapiens. Set-up: scale not given: the % may be the effect or the level left. The gist of the method:
as §2

Experiment [8] concerns HepG2. As to the kind of experiment: Inhibition of cholesterol synthesis in HepG2 cells was measured at 10 uM concentration. The arrangement: scale not given: the % may be the effect or the level left. The format is functional, Homo sapiens. An outline of the steps: as §2
Experiment [9] deals with HepG2. Nature of the experiment: Inhibition of cholesterol synthesis in HepG2 cells was measured at 15 uM concentration. The format is functional, Homo sapiens. The arrangement: scale not given: the % may be the effect or the level left. An outline of the steps: as §2
The test system of experiment [10] is HepG2. Nature of the experiment: Inhibition of ATP levels in HepG2 cells was measured at 15 uM concentration. The format is functional, Homo sapiens. The arrangement: scale not given: the % may be the effect or the level left. The gist of the method: as §2
For experiment [11], the system named is HepG2. Nature of the experiment: (§3) Inhibition of fatty acid synthesis in HepG2 cells was measured at 15 uM concentration. The format is functional, Homo sapiens. The arrangement: scale not given: the % may be the effect or the level left. An outline of the steps: as §2
For experiment [12], the system named is HepG2. Described as §3. The format is functional, Homo sapiens. The arrangement: scale not given: the % may be the effect or the level left. The gist of the method:
as §2
The source holds these as a separate data set.

Experiment [13] concerns HepG2. Nature of the experiment: Inhibition of cholesterol synthesis in HepG2 cells was measured at 5 uM concentration. The format is functional, Homo sapiens. The arrangement: scale not given: the % may be the effect or the level left. The gist of the method: as §2
Experiment [14] concerns HepG2. Nature of the experiment: Inhibition of cholesterol synthesis in HepG2 cells was measured at 30 uM concentration. The arrangement: scale not given: the % may be the effect or the level left. The format is functional, Homo sapiens. The gist of the method:
as §2

Experiment [15] relates to HepG2. Nature of the experiment: Inhibition of fatty acid synthesis in HepG2 cells was measured at 30 uM concentration. The arrangement: scale not given: the % may be the effect or the level left. It counts as functional, Homo sapiens. An outline of the steps: as §2
In experiment [16] the test system is HepG2. As to the kind of experiment: Inhibition of fatty acid synthesis in HepG2 cells was measured at 5 uM concentration. The format is functional, Homo sapiens. Set-up: scale not given: the % may be the effect or the level left. The gist of the method:
as §2

The subject of experiment [17] is HepG2. As to the kind of experiment: Inhibition of ATP levels in HepG2 cells was measured at 5 uM concentration. The arrangement: scale not given: the % may be the effect or the level left. It counts as functional, Homo sapiens. The gist of the method:
as §2

The next experiment deals with T1, ATP-citrate synthase (Rattus norvegicus, UniProt P16638).
T1 sequence (P16638 whole entry): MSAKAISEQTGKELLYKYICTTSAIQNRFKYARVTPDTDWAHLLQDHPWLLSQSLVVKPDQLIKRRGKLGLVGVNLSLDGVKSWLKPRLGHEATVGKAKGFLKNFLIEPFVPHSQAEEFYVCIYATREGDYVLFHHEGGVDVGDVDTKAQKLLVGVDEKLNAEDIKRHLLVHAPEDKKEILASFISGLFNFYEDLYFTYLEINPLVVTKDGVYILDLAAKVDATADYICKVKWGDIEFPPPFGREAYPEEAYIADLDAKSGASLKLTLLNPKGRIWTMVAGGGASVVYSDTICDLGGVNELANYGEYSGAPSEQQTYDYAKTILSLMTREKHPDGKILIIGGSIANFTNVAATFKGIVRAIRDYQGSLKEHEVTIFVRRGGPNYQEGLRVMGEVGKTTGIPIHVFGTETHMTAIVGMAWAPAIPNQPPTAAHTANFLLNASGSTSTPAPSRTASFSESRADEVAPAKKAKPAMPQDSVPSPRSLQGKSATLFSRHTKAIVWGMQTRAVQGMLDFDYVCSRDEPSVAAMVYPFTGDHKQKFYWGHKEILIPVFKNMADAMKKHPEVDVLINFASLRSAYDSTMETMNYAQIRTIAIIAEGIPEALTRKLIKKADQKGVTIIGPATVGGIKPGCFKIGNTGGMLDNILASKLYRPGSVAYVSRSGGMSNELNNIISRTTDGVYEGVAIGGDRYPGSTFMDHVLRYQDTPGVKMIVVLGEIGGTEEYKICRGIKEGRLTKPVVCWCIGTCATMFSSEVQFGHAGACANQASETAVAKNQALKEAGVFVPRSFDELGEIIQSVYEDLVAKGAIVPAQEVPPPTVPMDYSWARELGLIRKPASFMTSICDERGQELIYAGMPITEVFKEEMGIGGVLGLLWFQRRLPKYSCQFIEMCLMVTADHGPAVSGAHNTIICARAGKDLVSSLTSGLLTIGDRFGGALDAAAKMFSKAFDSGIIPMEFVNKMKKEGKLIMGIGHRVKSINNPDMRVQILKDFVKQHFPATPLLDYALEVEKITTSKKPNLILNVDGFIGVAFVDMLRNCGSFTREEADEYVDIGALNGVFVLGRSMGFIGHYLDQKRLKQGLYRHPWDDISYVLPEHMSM
As to the kind of experiment: Inhibitory activity was tested against ATP-Citrate Lyase (ACL) enzyme in rat.

pKi: −log10 of the molar value. Where “and” joins values, the source holds several entries; their conditions need not be identical. Equal values may be shown once.

Regarding `O=C(O)C[C@@]1(O)C[C@@H](CCCCCCc2ccc(Cl)cc2-c2ccccc2)OC1=O`, the Control amounted to 75% with HepG2 [1]; 88% with HepG2 [2]; 95% in the experiment with HepG2 [3]; 101% in the experiment with HepG2 [4]; 108% in the experiment with HepG2 [5]; 98% in the experiment on HepG2 [6]. For the same molecule, the Control is 96% and 100% in the experiment on HepG2 [7]; 65% and 60% in the experiment on HepG2 [8].

Turning to `O=C(O)C[C@@]1(O)C[C@@H](CCCCCCc2ccc(Cl)cc2Cl)OC1=O` (stereo in doubt; (+)-77), the Control in the experiment on HepG2 [9] is 52% and 41%; in the experiment with HepG2 [10] it was 100%; in the experiment with HepG2 [11] it was 69%; in the experiment with HepG2 [3], 99%; in the experiment with HepG2 [12] it was 81%; in the experiment on HepG2 [13], 95%. The results for the Control in the experiment with HepG2 [14], with HepG2 [15] and with HepG2 [16] were 11%, 25% and 113%, respectively.

As for `O=C(O)C[C@@]1(O)C[C@@H](CCCCCCc2ccc(Cl)cc2Cl)OC1=O` (stereo in doubt; (-)-77), the Control was 37% and 33% in the experiment on HepG2 [9]; 99% and 98% in the experiment on HepG2 [10]; 82% in the experiment on HepG2 [11]; 101% with HepG2 [17]; 98% in the experiment on HepG2 [3]; 90% in the experiment with HepG2 [12]. For the same molecule, the Control in the experiment with HepG2 [13] is given as 105%; in the experiment with HepG2 [14], 9%; in the experiment with HepG2 [15], 39%; in the experiment on HepG2 [16], 123%.

On to `N[C@H](C(=O)O)[C@@](O)(CC(=O)O)C(=O)O`, for which, at ATP-citrate synthase, the pKi (as a rule, −log10 of the Ki, conventionally taken in molar units) is 4.96.
